Data from article PMC5955836 (ACS chemical neuroscience, 2018).
Entries after “also recorded” stand apart in the source; their conditions may differ. Like-named read-outs stand apart in the source and are kept apart here. Non-standard residues stand in square brackets, D forms with d.

What was measured:
mMC5R [1] = target: T1, mMC5R (Mus musculus, UniProt P41149); type: cell-based; conditions: for mMC5R inverse agonist potency compared within series: fold less potent than KAF2039-9, the most potent inverse agonist; for mMC5R maximal decrease in basal activity at the plateau: sigmoidal dose-response, relative to basal
T1 sequence (P41149 whole entry): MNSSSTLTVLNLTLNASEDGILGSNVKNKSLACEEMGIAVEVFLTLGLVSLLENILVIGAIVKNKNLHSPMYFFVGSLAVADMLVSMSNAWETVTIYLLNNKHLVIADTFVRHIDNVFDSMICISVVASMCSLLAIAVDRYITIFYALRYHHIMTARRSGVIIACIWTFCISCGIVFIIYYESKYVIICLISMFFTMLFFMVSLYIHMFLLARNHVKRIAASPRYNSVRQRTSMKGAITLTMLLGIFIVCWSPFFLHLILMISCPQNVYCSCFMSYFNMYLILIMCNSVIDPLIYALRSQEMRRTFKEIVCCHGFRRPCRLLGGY

mMC3R [2] = target: T2, mMC3R (Mus musculus, UniProt P33033); assay: AlphaScreen cAMP antagonist assay; type: cell-based; conditions: for antagonist activity at the mMC3R: at the concentrations examined in this study
T2 sequence (P33033 whole entry): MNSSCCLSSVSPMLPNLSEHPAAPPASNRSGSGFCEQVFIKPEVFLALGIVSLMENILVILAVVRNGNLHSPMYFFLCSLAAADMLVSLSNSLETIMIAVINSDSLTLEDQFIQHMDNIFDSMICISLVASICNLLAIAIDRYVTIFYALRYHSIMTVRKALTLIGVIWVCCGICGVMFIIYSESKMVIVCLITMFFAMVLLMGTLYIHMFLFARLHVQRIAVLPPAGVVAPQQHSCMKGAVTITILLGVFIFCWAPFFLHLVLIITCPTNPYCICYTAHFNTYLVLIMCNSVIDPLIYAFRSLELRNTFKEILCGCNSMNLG

mMC1R [3] = target: T3, mMC1R (Mus musculus, UniProt Q01727); conditions: for mMC1R percent activation at 100 μM: no sigmoidal dose-response, relative to NDP-MSH; for agonist activity at the MC1R: up to 100 μM
T3 sequence (Q01727 whole entry): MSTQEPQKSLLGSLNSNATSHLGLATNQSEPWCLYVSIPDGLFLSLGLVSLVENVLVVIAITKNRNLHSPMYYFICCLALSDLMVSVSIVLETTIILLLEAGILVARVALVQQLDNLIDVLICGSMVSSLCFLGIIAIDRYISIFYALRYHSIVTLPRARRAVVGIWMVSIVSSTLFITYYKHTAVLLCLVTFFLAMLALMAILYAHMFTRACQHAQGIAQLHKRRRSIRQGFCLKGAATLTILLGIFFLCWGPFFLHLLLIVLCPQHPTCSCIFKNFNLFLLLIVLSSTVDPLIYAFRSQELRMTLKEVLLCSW

Male Wildtype (WT) mice = assay: Mouse feeding study, intrathecal injection: cumulative food intake; type: in vivo
Method in brief: (§1)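 Eight male WT mice, 24 weeks old, singly housed, ad libitum chow, reversed 12 h light/dark (lights off 12:00pm), 23–25°C. Crossover, non-fasting; single IT injection 2 h before lights out of 2 nmol/5 μL (20% solutol stock diluted in ddH2O) or matched vehicle; 7 days between treatments. Food and body weight at 2–72 h; two-factor repeated-measures ANOVA (drug × time).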

[4] = Mouse feeding study, intrathecal injection: body weight; type: in vivo; conditions: male WT mice, 2 nmol, up to 72 hours post-injection
Method in brief: as §1

MC3R = conditions: unable to bind at up to this concentration; cited from earlier work
MC4R = conditions: unable to bind at up to this concentration; cited from earlier work
MC1R = conditions: read-out: MC1R agonist EC50; cited from earlier work
mMC3R [5] = target: T2, mMC3R; conditions: highest concentrations of antagonist assayed; cited from earlier work
mMC4R [6] = target: T4, mMC4R (Mus musculus, UniProt P56450); conditions: cited from earlier work
T4 sequence (P56450 whole entry): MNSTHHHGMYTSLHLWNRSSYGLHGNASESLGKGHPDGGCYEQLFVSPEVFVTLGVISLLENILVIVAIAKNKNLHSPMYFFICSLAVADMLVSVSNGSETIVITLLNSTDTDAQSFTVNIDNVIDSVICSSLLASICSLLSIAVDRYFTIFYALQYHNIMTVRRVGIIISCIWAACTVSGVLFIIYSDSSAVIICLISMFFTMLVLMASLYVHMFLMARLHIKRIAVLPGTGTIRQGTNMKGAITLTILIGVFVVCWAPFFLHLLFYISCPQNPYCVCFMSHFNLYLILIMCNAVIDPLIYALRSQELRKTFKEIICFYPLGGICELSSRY

[7] = target: mouse melanocortin-4 receptor (mouse) (UniProt P56450)
Sequence of mouse melanocortin-4 receptor (mouse) (P56450 whole entry): as above

mMC4R [8] = target: T4, mMC4R; assay: AlphaScreen cAMP antagonist assay; type: cell-based
[9] = target: mouse melanocortin-1 receptor (mouse) (UniProt Q01727)
Sequence of mouse melanocortin-1 receptor (mouse) (Q01727 whole entry): as the sequence (Q01727 whole entry) above

mMC1R [10] = target: T3, mMC1R; conditions: read-out: mMC1R Agonist EC50; previously published peptide; cited from earlier work
mMC4R [11] = target: T4, mMC4R; conditions: cited from earlier work; remark: listed apart in the source
mMC3R [12] = target: T2, mMC3R; conditions: previously published peptide, cited from earlier work
mMC5R [13] = target: T1, mMC5R; conditions: read-out: mMC5R Inverse Agonist EC50; previously published peptide; cited from earlier work
[14] = Schild analysis with NDP-MSH, < 5.5 = no antagonist potency at up to 10,000 nM

Compound: C[C@@H]1NC(=O)[C@H](CC(N)=O)NC(=O)[C@H](Cc2ccccc2)NC(=O)[C@H](Cc2ccccc2)NC(=O)[C@H](CCCNC(=N)N)NC(=O)[C@@H]2CCCN2C(=O)[C@H]2CCCN2C(=O)CNC1=O [Compound 2, c[Pro-Arg-Phe-Phe-Asn-Ala-Gly-DPro]]
- mMC5R percent decrease in receptor activity compared to basal at 100 μM (mMC5R [1]; 100 μM, no plateau): −25% @ 100 μM
- antagonist activity at the mMC3R (mMC3R [2]): not observed
- mMC1R percent activation at 100 μM (mMC1R [3]): 60% @ 100 μM
- agonist activity at the MC1R (mMC1R [3]): partially stimulate

Compound: C[C@@H]1NC(=O)[C@H](CC(N)=O)NC(=O)[C@H](Cc2ccccc2)NC(=O)[C@H](Cc2ccccc2)NC(=O)[C@H](CCCNC(=N)N)NC(=O)[C@@H]2CCCN2C(=O)[C@H]2CCCN2C(=O)[C@H](CO)NC1=O [Compound 3, c[Pro-Arg-Phe-Phe-Asn-Ala-Ser-DPro]]
- mMC5R percent decrease in receptor activity compared to basal at 100 μM (mMC5R [1]; 100 μM, no plateau): −55% @ 100 μM
- mMC5R percent decrease in receptor activity compared to basal at 100 μM (mMC5R [1]; 100000.0): −55%
- mMC1R percent activation at 100 μM (mMC1R [3]): 35% @ 100 μM
- agonist activity at the MC1R (mMC1R [3]): partially stimulate

Compound: C[C@@H]1NC(=O)[C@H](CC(N)=O)NC(=O)[C@H](Cc2ccccc2)NC(=O)[C@H](Cc2ccccc2)NC(=O)[C@H](CCCNC(=N)N)NC(=O)[C@@H]2CCCN2C(=O)[C@H]2CCCN2C(=O)[C@H](CCCCN)NC1=O [Compound 4, c[Pro-Arg-Phe-Phe-Asn-Ala-Lys-DPro]]
- mMC5R percent decrease in receptor activity compared to basal at 100 μM (mMC5R [1]; 100 μM, no plateau): −40% @ 100 μM
- mMC5R percent decrease in receptor activity compared to basal at 100 μM (mMC5R [1]; 100000.0): −40%

Compound: CC(C)C[C@@H]1NC(=O)[C@H](C)NC(=O)[C@H](CC(N)=O)NC(=O)[C@H](Cc2ccccc2)NC(=O)[C@H](Cc2ccccc2)NC(=O)[C@H](CCCNC(=N)N)NC(=O)[C@@H]2CCCN2C(=O)[C@H]2CCCN2C1=O [Compound 6, c[Pro-Arg-Phe-Phe-Asn-Ala-Leu-DPro]]
- mMC5R percent decrease in receptor activity compared to basal at 100 μM (mMC5R [1]; 100 μM, no plateau): −35% @ 100 μM
- antagonist activity at the mMC3R (mMC3R [2]): not observed

Compound: CCCC[C@@H]1NC(=O)[C@H](C)NC(=O)[C@H](CC(N)=O)NC(=O)[C@H](Cc2ccccc2)NC(=O)[C@H](Cc2ccccc2)NC(=O)[C@H](CCCNC(=N)N)NC(=O)[C@@H]2CCCN2C(=O)[C@H]2CCCN2C1=O [Compound 7, c[Pro-Arg-Phe-Phe-Asn-Ala-Nle-DPro]]
- mMC5R percent decrease in receptor activity compared to basal at 100 μM (mMC5R [1]; 100 μM, no plateau): −35% @ 100 μM
- mMC5R percent decrease in receptor activity compared to basal at 100 μM (mMC5R [1]; 100000.0): –35%
- cumulative food intake vs vehicle (Male Wildtype (WT) mice; 2 nmol IT single injection, 2 and 6 hours post-injection): ate significantly more food
- food intake trend vs vehicle (Male Wildtype (WT) mice; 2 nmol IT, up to 72 hours post-injection, listed as KAF2039-7): prolonged trend of increased food intake; also recorded: strong trend in increased food intake; also recorded: trend exhibited out until 72 hours post-injection
- main effect of drug on food intake, two-factor repeated measures ANOVA (Male Wildtype (WT) mice; 2 nmol, first 72 hours post-injection): main effect of drug
- mouse body weight vs vehicle [4]: main effect of drug
- mouse body weight vs vehicle ([4]; listed as KAF2039-7): treated animals weighing more than control animals

Compound: C[C@@H]1NC(=O)[C@H](CC(N)=O)NC(=O)[C@H](Cc2ccccc2)NC(=O)[C@H](Cc2ccccc2)NC(=O)[C@H](CCCNC(=N)N)NC(=O)[C@@H]2CCCN2C(=O)[C@H]2CCCN2C(=O)[C@H](Cc2c[nH]c3ccccc23)NC1=O [Compound 8, c[Pro-Arg-Phe-Phe-Asn-Ala-Trp-DPro]]
- mMC5R inverse agonist potency compared within series (mMC5R [1]): equipotent to each other
- mMC5R maximal decrease in basal activity at the plateau (mMC5R [1]): −20%
- mMC1R partial agonist maximal percent activated (mMC1R [3]): 50%

Compound: C[C@@H]1NC(=O)[C@H](CC(N)=O)NC(=O)[C@H](Cc2ccccc2)NC(=O)[C@H](Cc2ccccc2)NC(=O)[C@H](CCCNC(=N)N)NC(=O)[C@@H]2CCCN2C(=O)[C@H]2CCCN2C(=O)[C@H](Cc2ccc(O)cc2)NC1=O [Compound 9, c[Pro-Arg-Phe-Phe-Asn-Ala-Tyr-DPro]]
- mMC5R percent decrease in receptor activity compared to basal at 100 μM (mMC5R [1]; 100 μM, no plateau): −40% @ 100 μM

Compound: C[C@@H]1NC(=O)[C@H](CC(N)=O)NC(=O)[C@H](Cc2ccccc2)NC(=O)[C@H](Cc2ccccc2)NC(=O)[C@H](CCCNC(=N)N)NC(=O)[C@@H]2CCCN2C(=O)[C@H]2CCCN2C(=O)[C@H](CC2CCCCC2)NC1=O [Compound 10, c[Pro-Arg-Phe-Phe-Asn-Ala-Cha-DPro]]
- mMC5R inverse agonist potency compared within series (mMC5R [1]): 5 fold
- mMC5R maximal decrease in basal activity at the plateau (mMC5R [1]): −20%

Compound: C[C@@H]1NC(=O)[C@H](CC(N)=O)NC(=O)[C@H](Cc2ccccc2)NC(=O)[C@H](Cc2ccccc2)NC(=O)[C@H](CCCNC(=N)N)NC(=O)[C@@H]2CCCN2C(=O)[C@H]2CCCN2C(=O)[C@H](CCc2ccccc2)NC1=O [Compound 11, c[Pro-Arg-Phe-Phe-Asn-Ala-hPhe-DPro]]
- mMC5R inverse agonist potency compared within series (mMC5R [1]): equipotent to each other
- mMC5R maximal decrease in basal activity at the plateau (mMC5R [1]): −20%
- mMC5R maximal decrease in basal activity at the plateau (mMC5R [1]; listed as KAF2039-13): 20%

Compound: H-Ser-Arg-Phe-Phe-Asn-Ala-Phe-Ser-OH (H-SRFFNAFS-OH)
- binding to the MC3R (MC3R): > 20 µM
- binding to the MC4R (MC4R): > 20 µM

Compound: H-Tyr-c[Cys-Arg-Phe-Phe-Asn-Ala-Phe-Cys]-Tyr-OH [AGRP[109-118]]
- EC50 (MC1R): 3000 nM
- antagonist potency at the mMC3R (mMC3R [5]): does not possess an antagonist potency at the mMC3R that is quantifiable
- antagonist pA2 at the mMC4R (mMC4R [6]): 6.8

Compound: NDP-MSH (4-Norleucine-7-D-Phenylalanine): Ac-Ser-Tyr-Ser-Nle-Glu-His-DPhe-Arg-Trp-Gly-Lys-Pro-Val-NH2 (peptide)
- agonist EC50, cAMP AlphaScreen, HEK293 cells stably expressing mMC4R [7]: 0.35 nM

Compound: c[Pro-Arg-Phe-Phe-Asn-Ala-Asp-DPro] (cyclo(PRFFNAD[dP]); SMILES C[C@@H]1NC(=O)[C@H](CC(N)=O)NC(=O)[C@H](Cc2ccccc2)NC(=O)[C@H](Cc2ccccc2)NC(=O)[C@H](CCCNC(=N)N)NC(=O)[C@@H]2CCCN2C(=O)[C@H]2CCCN2C(=O)[C@H](CC(=O)O)NC1=O) [Compound 5]
- mMC4R Antagonist pA2 (mMC4R [8]; [14]): < 5.5
- antagonist potency at the mMC4R (mMC4R [8]; at the concentrations used in this study): not measurable
- mMC5R percent decrease in receptor activity compared to basal at 100 μM (mMC5R [1]; 100 μM, no plateau): −25% @ 100 μM
- mMC5R percent decrease in receptor activity compared to basal at 100 μM (mMC5R [1]; 100 μM, no plateau, listed as Asp^7): -25%
- mMC3R Antagonist pA2 (mMC3R [2]; [14]): < 5.5
- antagonist activity at the mMC3R (mMC3R [2]): not observed
- mMC1R percent activation at 100 μM (mMC1R [3]): 40% @ 100 μM
- agonist activity at the MC1R (mMC1R [3]): partially stimulate

Compound: c[Pro-Arg-Phe-Phe-Asn-Ala-Trp-DPro] (peptide)
- partial agonist: maximal percent activated, cAMP AlphaScreen, HEK293 cells [9]: 50%

Compound: hAGRP(87-132): Human agouti-related protein fragment 87-132, antagonist of MC3R and MC4R; previously published peptide
- EC50 (mMC1R [10]): > 100000 nM
- selectivity for the MC4R (vs MC3R) (mMC4R [11]): equipotent
- mMC4R Antagonist pA2 (mMC4R [11]; previously published peptide): 9.4±1.0
- Ki (mMC4R [11]; read-out: mMC4R Antagonist Ki, previously published peptide): 0.4 nM
- mMC3R Antagonist pA2 (mMC3R [12]): 8.9±0.2
- Ki (mMC3R [12]; read-out: mMC3R Antagonist Ki): 1.3 nM
- EC50 (mMC5R [13]): > 100000 nM
